One compound from ChEMBL document CHEMBL4265954, “Discovery of potent liver-selective stearoyl-CoA desaturase-1 (SCD1) inhibitors, thiazole-4-acetic acid derivatives, for the treatment of diabetes, hepatic steatosis, and obesity” (Eur J Med Chem, 2018) can be followed below.

≈ marks a conversion by molar mass, not a printed value.

Series [1] is described as follows: Total clearance in C57BL/6J mouse at 1 mg/kg, iv. The format is ADME, organism-based. The following applies: in vivo. Put shortly:
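Single intravenous dose of 1 mg/kg, with a parallel oral arm at 10 mg/kg, given to two male animals per species: C57BL/6J mice and Sprague Dawley rats. Total body clearance was derived from the plasma concentration–time profile of the compound.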

The nature of series [2]: Drug uptake in high sucrose diet Sprague-Dawley rat liver at 10 mg/kg, po treated after 6 hrs. The following applies: read-out: Drug uptake. The format is ADME, organism-based. Put shortly:
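Sprague-Dawley rats on a high sucrose diet, given a single oral 10 mg/kg dose. Plasma, liver and eyelid drug concentrations were measured 6 h later, n=3. Liver/eyelid ratio was taken from the tissue concentrations.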

Series [3] is described as follows: Oral bioavailability in Sprague-Dawley rat at 10 mg/kg. The settings on record: in vivo. Type of series: ADME, organism-based. Put shortly: (§1)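 Two male Sprague-Dawley rats per route, 10 mg/kg po and 1 mg/kg iv. Cmax, tmax, terminal-phase half-life and AUC0-inf were taken from plasma concentration–time curves. Bioavailability was derived from the po and iv data.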

In series [4] the test system is Mus musculus. The experiment in a line: Antiobesity activity in high fat diet fed C57BL/6J mouse assessed as reduction in diet-induced body weight gain at 10 mg/kg, po administered as diet mixture for 43 days relative to control. Type of series: functional. More on the design: scale not given: the % may be the effect or the level left. Put shortly: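 C57BL/6J mice, individually housed, fed HFD for one month, then given HFD admixed with drug (0.0040% for 3 mg/kg/day, 0.0133% for 10 mg/kg/day) for 43 days, from 10 to 16 weeks of age. Chow-fed normal group as control. Body weight measured every 3–4 days. Mean ± SD, n=5–8. Dunnett's test versus HFD control.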

Series [5] concerns Mus musculus. As to the kind of experiment: Ex vivo inhibition of SCD1 in C57BL/6J mouse eyelid assessed as residual activity at 1 mg/kg, po treated for 6 hrs followed by incubation with [14C]stearoyl-CoA substrate for 30 mins by TLC assay relative to control. Type of series: organism-based. Put shortly:
(§2)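 Male 6-week-old C57BL/6J mice dosed orally as a suspension in 0.5% methylcellulose. Liver or eyelid was taken 6 or 24 h later and homogenized in 100 mM Tris-HCl pH 7.4 with 0.25 M sucrose. S9 was obtained at 10,000 × g, 4 °C. S9 was incubated with [14C]stearoyl-CoA, NADH, MgCl2 and cytochrome b5 at room temperature, 10 min for liver and 30 min for eyelid. Lipids were saponified and run on AgNO3 TLC to quantify stearate and oleate. Result is % of vehicle control.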

Series [6] deals with Mus musculus. The experiment in a line: Ex vivo inhibition of SCD1 in C57BL/6J mouse liver assessed as residual activity at 1 mg/kg, po treated for 6 hrs followed by incubation with [14C]stearoyl-CoA substrate for 10 mins by TLC assay relative to control. The format is functional. Put shortly: as §2
For series [7], the target named is T1, Stearoyl-CoA desaturase (Homo sapiens, UniProt O00767).
T1 sequence (O00767 whole entry): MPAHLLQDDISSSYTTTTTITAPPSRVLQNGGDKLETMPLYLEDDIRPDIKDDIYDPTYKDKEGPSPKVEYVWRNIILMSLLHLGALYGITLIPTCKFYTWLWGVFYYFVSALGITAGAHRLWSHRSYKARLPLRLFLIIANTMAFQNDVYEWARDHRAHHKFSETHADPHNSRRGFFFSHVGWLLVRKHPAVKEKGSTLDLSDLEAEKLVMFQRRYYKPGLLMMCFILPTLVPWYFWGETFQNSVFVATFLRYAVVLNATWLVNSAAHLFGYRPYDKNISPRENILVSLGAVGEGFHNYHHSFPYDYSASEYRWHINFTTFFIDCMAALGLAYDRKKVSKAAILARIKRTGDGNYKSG
As to the kind of experiment: Inhibition of recombinant human SCD1 expressed in baculovirus expression system assessed as reduction in [3H]H2O production using stearoyl [9,10-3H]CoA as substrate in presence of NADH incubated for 30 mins by scintillation counting method. Put shortly: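 Desaturation of [9,10-3H]stearoyl-CoA measured as released [3H]H2O. Water was separated from charcoal-adsorbed substrate by filtration and counted by scintillation. Remaining activity = (compound − background)/(control − background). DMSO wells served as control and pre-stopped wells as background. IC50 was interpolated from the two points bracketing 50%.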

Series [8] is described as follows: Apparent terminal half life in Sprague-Dawley rat at 10 mg/kg, po. Type of series: ADME, organism-based. The settings on record: in vivo, read-out: betat1/2(app) (converted). Put shortly: as §1
The nature of series [9]: Toxicity in Sprague-Dawley rat administered orally once daily for 2 weeks. Type of series: organism-based. The following applies: in vivo, po. Put shortly:
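Male Sprague Dawley rats, 6 weeks old (5 per group), were dosed orally once daily for 2 weeks at 100 or 1000 mg/kg as a suspension in 0.5% methylcellulose; controls received vehicle. Readouts: clinical observations, body weight, food consumption, ophthalmoscopy in week 2, and terminal necropsy, hematology, clinical chemistry, organ weights and histopathology. Plasma levels were measured 24 h post-dose on days 1, 5 and 10.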

Series [10] is described as follows: Cmax in C57BL/6J mouse at 10 mg/kg, po. Type of series: ADME, organism-based. More on the design: dose 10 mg/kg, route oral. The settings on record: in vivo. Put shortly: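 Two male C57BL/6J mice per route, 10 mg/kg po and 1 mg/kg iv. Plasma concentration–time profiles gave Cmax, tmax, terminal half-life and AUC0-inf. Bioavailability was derived from the po and iv data.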

Series [11] has as its system Mus musculus. The experiment in a line: Ex vivo inhibition of SCD1 in C57BL/6J mouse eyelid assessed as residual activity at 100 mg/kg, po treated for 24 hrs followed by incubation with [14C]stearoyl-CoA substrate for 30 mins by TLC assay relative to control. Type of series: organism-based. Put shortly: as §2
Series [12] in a line: Solubility of the compound in PBS at pH 7.2. Type of series: physicochemical.
Series [13] in a line: Metabolic stability in mouse liver S9 fraction after 1 hr. The format is ADME, subcellular. The following applies: read-out: Stability.
For series [14], the target named is hERG (KCNH2) (Homo sapiens, UniProt Q12809). The experiment in a line: Inhibition of human ERG at 10 uM relative to control.

As usually defined, the clearance is the volume of plasma or blood freed of the substance per unit of time. The bioavailability is the share of a dose that reaches the circulation, judged against a reference dose that is usually intravenous. A word on the IC50: it is the concentration that gives 50% inhibition. What is called NOAEL is the highest dose or exposure tested at which no adverse effect was seen. One may read the Cmax as the peak of the concentration-time curve. Broadly, the solubility is how much of the substance goes into solution per volume. As usually defined, the inhibition is the percentage by which the read-out fell short of the control.

hERG (KCNH2), sequence (Q12809 whole entry): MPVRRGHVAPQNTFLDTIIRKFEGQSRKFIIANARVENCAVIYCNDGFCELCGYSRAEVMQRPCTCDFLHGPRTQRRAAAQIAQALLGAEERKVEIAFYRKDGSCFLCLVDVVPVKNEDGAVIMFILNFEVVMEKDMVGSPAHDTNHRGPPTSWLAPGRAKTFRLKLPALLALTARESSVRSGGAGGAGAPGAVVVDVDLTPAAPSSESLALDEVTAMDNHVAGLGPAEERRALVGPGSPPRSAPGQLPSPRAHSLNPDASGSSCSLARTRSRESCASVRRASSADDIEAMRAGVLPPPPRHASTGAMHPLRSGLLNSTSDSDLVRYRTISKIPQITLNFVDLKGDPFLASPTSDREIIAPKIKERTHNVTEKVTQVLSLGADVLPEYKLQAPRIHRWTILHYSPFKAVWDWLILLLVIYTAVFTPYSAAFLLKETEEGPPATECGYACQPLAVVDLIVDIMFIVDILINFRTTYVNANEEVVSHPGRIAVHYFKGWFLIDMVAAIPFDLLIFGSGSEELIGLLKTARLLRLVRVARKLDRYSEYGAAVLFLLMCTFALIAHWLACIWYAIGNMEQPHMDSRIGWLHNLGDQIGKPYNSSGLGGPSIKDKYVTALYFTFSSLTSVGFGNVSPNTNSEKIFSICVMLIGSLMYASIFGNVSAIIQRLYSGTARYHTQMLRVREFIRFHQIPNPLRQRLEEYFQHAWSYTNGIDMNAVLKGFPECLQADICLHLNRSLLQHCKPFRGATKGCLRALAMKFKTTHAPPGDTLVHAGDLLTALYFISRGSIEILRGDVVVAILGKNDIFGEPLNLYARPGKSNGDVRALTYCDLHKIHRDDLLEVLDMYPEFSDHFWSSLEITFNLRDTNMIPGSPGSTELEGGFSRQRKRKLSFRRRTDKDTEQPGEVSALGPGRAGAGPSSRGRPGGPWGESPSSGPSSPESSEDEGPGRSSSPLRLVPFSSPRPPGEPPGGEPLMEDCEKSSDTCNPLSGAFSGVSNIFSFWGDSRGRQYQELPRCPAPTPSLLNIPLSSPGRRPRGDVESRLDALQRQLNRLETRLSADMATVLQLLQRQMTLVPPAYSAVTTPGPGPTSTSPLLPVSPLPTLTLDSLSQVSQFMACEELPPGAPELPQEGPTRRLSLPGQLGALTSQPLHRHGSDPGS

Turning to `CCCCc1ccccc1NCc1ccc(C(=O)Nc2nc(CC(=O)O)cs2)s1`, the clearance in series [1] is 10.2 mL/min/kg. The concentration at 6 h in series [2] turned out to be 1000 nM. For the same compound, the bioavailability in series [3] worked out at 16%. In addition, the Activity is listed as 6% in series [4], 97% in series [5], 13% in [6] and 57% in [11]. Moreover, the IC50 in series [7] was 8.8 nM. In addition, the half-life in series [8] is 4.7 h. Besides, in series [9], the NOAEL at 336 h came to 100 mg/kg. The Cmax in series [10] is 1700 nM. This compound also had a solubility in [12] of 82 µM (≈ 35.2 µg/mL). For the same compound, the remaining at 1 h in [13] was 90%. In addition, in [14], the inhibition at 10 µM amounted to 14.7%.
